Reference: publication PMC8366898 (European journal of medicinal chemistry, 2018)
Values after ≈ are worked out from the molar mass of the structure shown. “Also recorded” adds a separate entry of the source. Like-named read-outs stand apart in the source and are kept apart here.

Columns and labels:
S. aureus [1] = assay: MIC, whole cell growth inhibition dose response; format: cell-based, Staphylococcus aureus; details: for MIC: Staphylococcus aureus, MRSA
[2] = SPR binding of peptides on immobilized liposomes; details: POPC lipid systems, 100 μM peptide
five bacterial pathogens = assay: Bacterial growth inhibition at single concentration, whole panel; format: cell-based; details: 32 μg/mL, in words
S. aureus [3] = assay: Bacterial growth inhibition at single concentration; format: cell-based, Staphylococcus aureus; details: 32 μg/mL (15–17 μM), OD600, 18 h; in words
A. baumannii [4] = assay: as above; format: cell-based, Acinetobacter baumannii; details: 32 μg/mL (15–17 μM), OD600, 18 h
Liposome leakage = details: 20 μM peptide, CF dequenching
In short: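 Vesicles: 5 mg DOPC in chloroform, dried under N2, then freeze-dried 2 h to remove residual solvent. The lipid was redissolved in diethyl ether and hydrated in 10 mM HEPES, 100 mM KCl, pH 7.4, containing 50 mM carboxyfluorescein (quenching level). Peptide at 20 μM was mixed with vesicles for 3 min equilibration. Release was followed as the fluorescence dequenching rate.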

A. baumannii [5] = assay: MIC, whole cell growth inhibition dose response; format: cell-based, Acinetobacter baumannii; details: polystyrene 96-well plate, n=2
K. pneumoniae = assay: MIC, whole cell growth inhibition dose response; format: cell-based, Klebsiella pneumoniae; details: n=2
E. coli = assay: MIC, whole cell growth inhibition dose response; format: cell-based, Escherichia coli; details: n=2
[6] = non-binding surface 96-well plate

Compound: CN[C@H](CC(C)C)C(=O)N[C@H]1C(=O)N[C@@H](CC(N)=O)C(=O)N[C@H]2C(=O)N[C@H]3C(=O)N[C@H](C(=O)N[C@H](C(=O)O)c4cc(O)cc(O)c4-c4cc3ccc4O)[C@H](O)c3ccc(c(Cl)c3)Oc3cc2cc(c3O[C@@H]2O[C@H](CO)[C@@H](O)[C@H](O)[C@H]2O[C@H]2C[C@](C)(N)[C@H](O)[C@H](C)O2)Oc2ccc(cc2Cl)[C@H]1O [Vancomycin]
- MIC (S. aureus [1]; read-out: MIC S. aureus MRSA NBS plate): 2 µg/mL (≈ 1.38 µM)
- MIC (S. aureus [1]; read-out: MIC S. aureus MRSA PS plate): 2 µg/mL (≈ 1.38 µM)

Compound: Ac-(AzPro-Pro)8-NHCH2CH2OH [Peptide 2]
- SPR binding response [2]: showed some binding response
- antibacterial activity (growth inhibition) over the bacterial panel (five bacterial pathogens): considerable loss of activity

Compound: Boc-(Pro-AzPro)4-H [Peptide 22]
- antibacterial activity (growth inhibition) over the bacterial panel (five bacterial pathogens): little inhibition

Compound: Boc-(Pro-AzPro)8-Cbz [Peptide 10]
- SPR binding response [2]: showed some binding response

Compound: Boc-(Pro-AzPro)8-H.HCl [Peptide 17]
- S. aureus growth inhibition (S. aureus [3]): some activity
- A. baumannii growth inhibition (A. baumannii [4]): some activity

Compound: Cbz-(AzPro-Pro)4-OH [Peptide 19]
- antibacterial activity (growth inhibition) over the bacterial panel (five bacterial pathogens): little inhibition

Compound: Cbz-(AzPro-Pro)4-O^tBu [Peptide 18]
- antibacterial activity (growth inhibition) over the bacterial panel (five bacterial pathogens): little inhibition

Compound: Cbz-(AzPro-Pro)8-(N-Methyl AzPro) [Peptide 13]
- antibacterial activity (growth inhibition) over the bacterial panel (five bacterial pathogens): highest activity

Compound: Cbz-(AzPro-Pro)8-NHCH2CH2OH [Peptide 1]
- SPR binding response [2]: showed some binding response
- A. baumannii growth inhibition (A. baumannii [4]): 38%
- DOPC liposome leakage (Liposome leakage): 13%
- antibacterial activity (growth inhibition) over the bacterial panel (five bacterial pathogens): highest activity

Compound: Cbz-(AzPro-Pro)8-OH [Peptide 14]
- antibacterial activity (growth inhibition) over the bacterial panel (five bacterial pathogens): considerable loss of activity; also recorded: largely abolishes all activity

Compound: Cbz-(AzPro-Pro)8-O^tBu [Peptide 8]
- SPR binding response [2]: showed some binding response
- antibacterial activity (growth inhibition) over the bacterial panel (five bacterial pathogens): highest activity

Compound: Cbz-(AzPro-Pro)16-O^tBu [Peptide 11]
- antibacterial activity (growth inhibition) over the bacterial panel (five bacterial pathogens): considerable loss of activity; also recorded: drastic loss in activity

Compound: Colistin
- MIC S. aureus MRSA NBS plate (S. aureus [1]; non-binding surface 96-well plate, n=2): >32 µg/mL
- MIC S. aureus MRSA PS plate (S. aureus [1]; polystyrene 96-well plate, n=2): >32 µg/mL
- MIC A. baumannii Type PS plate (A. baumannii [5]): 1 µg/mL
- MIC K. pneumoniae MDR NBS plate (K. pneumoniae; [6]): 0.06 µg/mL
- MIC K. pneumoniae MDR PS plate (K. pneumoniae; polystyrene 96-well plate): 0.25 µg/mL
- MIC E. coli FDA Control NBS plate (E. coli; [6]): 0.016 µg/mL
- MIC E. coli FDA Control PS plate (E. coli; polystyrene 96-well plate): 0.125 µg/mL

Compound: Formyl-(AzPro-Pro)6-NHCH2CH2OH [Peptide 6]
- antibacterial activity (growth inhibition) over the bacterial panel (five bacterial pathogens): largely abolishes all activity

Compound: Formyl-(AzPro-Pro)7-NHCH2CH2OH [Peptide 5]
- antibacterial activity (growth inhibition) over the bacterial panel (five bacterial pathogens): largely abolishes all activity

Compound: H-(AzPro-Pro)4-O^tBu [Peptide 20]
- antibacterial activity (growth inhibition) over the bacterial panel (five bacterial pathogens): largely abolishes all activity

Compound: H-(AzPro-Pro)8-NHCH2CH2OH [Peptide 4]
- antibacterial activity (growth inhibition) over the bacterial panel (five bacterial pathogens): considerable loss of activity

Compound: H-(Pro-AzPro)8-H [Peptide 9]
- antibacterial activity (growth inhibition) over the bacterial panel (five bacterial pathogens): highest activity

Compound: HCl. H-(Pro-AzPro)8-Cbz [Peptide 16]
- S. aureus growth inhibition (S. aureus [3]): some activity
- A. baumannii growth inhibition (A. baumannii [4]): some activity

Compound: HCl.H-(Pro-AzPro)4-Cbz [Peptide 23]
- antibacterial activity (growth inhibition) over the bacterial panel (five bacterial pathogens): little inhibition
